Assay results: PMC10556424 (RSC Advances, 2023)
Read-outs that look alike come from different tables or passages of the source.

Columns and labels:
[1] = In vitro microsomal stability; assay type: in vitro ADME; settings: human liver microsomes, 1 μM
Method in brief: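 Compound (1 μM) with pooled human liver microsomes (0.4 mg mL−1) in 100 mM potassium phosphate, pH 7.4, with 3.3 mM MgCl2 and 1.3 mM β-NADPH. Organic solvent was ≤1%, at 37 °C. Time-point samples were quenched with ice-cold acetonitrile containing internal standard, centrifuged, and the supernatants analysed by LC-MS/MS. Results are intrinsic clearance.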

[2] = test system: HBV DNA in HBV-expressed HepG2.2.15 cells; assay: In vitro anti-HBV activity in HepG2.2.15 cell line; assay type: cell-based; settings: Hepatitis B virus; for activity at 1 µM: HepG2.2.15, 144 h, read-out: % HBV DNA remaining
Method in brief: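 HepG2.2.15 cells were seeded at 5 × 10^5 per well in high-glucose DMEM with 10% heat-inactivated FBS, 300 mg L−1 G418, 1% non-essential amino acids and antibiotic–antimycotic, then held overnight at 37 °C, 5% CO2. Compound or 0.5% DMSO was given for 3 days, then renewed for 3 more days. Intracellular HBV DNA was measured by qPCR as % remaining versus vehicle; EC50 came from a 4-parameter nonlinear fit.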

[3] = test system: all tested CYPs: CYP1A2, CYP2A6, CYP2B6, CYP2C8, CYP2C9, CYP2C19, CYP2D6, CYP2E1, CYP3A4/5; assay: CYP450 inhibition in human liver microsomes, all tested CYPs; assay type: in vitro ADME; settings: pooled human liver microsomes, pH 7.4
Method in brief: (§1)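 Test compound at 10 μM with pooled human liver microsomes (0.2 mg mL−1) and a cocktail of 10 CYP probe substrates. Buffer was 100 mM potassium phosphate, pH 7.4, with 3.3 mM MgCl2, at 37 °C. β-NADPH (1.3 mM) started the reaction. After 10 min, ice-cold 3% formic acid in 5% acetonitrile stopped it. Centrifuged samples went to LC-MS/MS; each metabolite's formation is given as % inhibition versus control.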

[4] = target: CYP2C19 (Homo sapiens, UniProt P33261); assay: CYP450 inhibition in human liver microsomes; assay type: in vitro ADME; settings: pooled human liver microsomes, pH 7.4, probe (S)-mephenytoin (50 μM)
Method in brief: as §1

[5] = Site of oxidative metabolism; assay type: in vitro ADME; settings: ESI file S2
[6] = target: T1, CYP2B6 (Homo sapiens, UniProt P20813); assay: CYP450 inhibition in human liver microsomes; assay type: in vitro ADME; settings: pooled human liver microsomes, pH 7.4, probe bupropion (12 μM)
T1 sequence (P20813 1-491): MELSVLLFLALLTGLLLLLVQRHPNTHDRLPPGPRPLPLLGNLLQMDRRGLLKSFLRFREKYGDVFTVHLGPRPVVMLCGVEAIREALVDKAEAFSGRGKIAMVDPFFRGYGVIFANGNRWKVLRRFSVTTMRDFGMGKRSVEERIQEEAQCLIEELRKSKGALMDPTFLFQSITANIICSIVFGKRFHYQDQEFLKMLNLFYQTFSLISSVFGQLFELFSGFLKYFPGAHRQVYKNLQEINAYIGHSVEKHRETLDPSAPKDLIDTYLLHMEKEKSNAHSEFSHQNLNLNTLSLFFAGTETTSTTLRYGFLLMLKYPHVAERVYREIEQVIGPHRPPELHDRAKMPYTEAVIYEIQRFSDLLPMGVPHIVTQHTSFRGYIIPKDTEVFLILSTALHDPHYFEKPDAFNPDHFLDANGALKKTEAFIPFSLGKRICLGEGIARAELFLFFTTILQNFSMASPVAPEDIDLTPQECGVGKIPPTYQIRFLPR
Method in brief: as §1

[7] = target: CYP2D6 (Homo sapiens, UniProt P10635); assay: CYP450 inhibition in human liver microsomes; assay type: in vitro ADME; settings: pooled human liver microsomes, pH 7.4, probe dextromethorphan (2.5 μM)
Method in brief: as §1

[8] = target: CYP2C9 (Homo sapiens, UniProt P11712); assay: CYP450 inhibition in human liver microsomes; assay type: in vitro ADME; settings: pooled human liver microsomes, pH 7.4, probe tolbutamide (100 μM)
Method in brief: as §1

[9] = Pharmacokinetic studies in rats; assay type: in vivo; settings: male, Sprague-Dawley, rat, plasma; for clearance: iv, 0.5 mg/kg; for bioavailability: po, 2 mg/kg
Method in brief: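 Male Sprague-Dawley rats got a single IV bolus (0.5 mg kg−1, in 10% DMSO in 20% hydroxypropyl methyl β-cyclodextrin) or oral gavage (2 mg kg−1, in 40% polyethylene glycol in water). Plasma was taken pre-dose and up to 24 h and assayed by LC-MS/MS. CL and F came from non-compartmental analysis.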

[10] = test system: HBV; settings: cited from earlier work
[11] = HepG2.2.15, read-out: HBV DNA inhibition EC50

Sequence of CYP2C9 (P11712 whole entry): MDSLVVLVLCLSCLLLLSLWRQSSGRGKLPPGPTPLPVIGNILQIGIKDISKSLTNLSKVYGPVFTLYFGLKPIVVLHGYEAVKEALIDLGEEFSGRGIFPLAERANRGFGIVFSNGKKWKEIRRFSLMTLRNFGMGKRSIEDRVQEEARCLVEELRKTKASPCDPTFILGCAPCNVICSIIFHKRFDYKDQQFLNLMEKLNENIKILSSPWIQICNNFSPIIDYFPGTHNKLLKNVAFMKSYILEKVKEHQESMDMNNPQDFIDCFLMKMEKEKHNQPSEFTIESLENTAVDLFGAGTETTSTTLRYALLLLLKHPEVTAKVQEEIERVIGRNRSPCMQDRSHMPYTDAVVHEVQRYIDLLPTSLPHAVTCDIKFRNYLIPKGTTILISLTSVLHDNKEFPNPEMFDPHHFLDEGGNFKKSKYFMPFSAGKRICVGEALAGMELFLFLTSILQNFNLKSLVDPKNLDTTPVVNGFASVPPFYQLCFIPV
Sequence of CYP2D6 (P10635 whole entry): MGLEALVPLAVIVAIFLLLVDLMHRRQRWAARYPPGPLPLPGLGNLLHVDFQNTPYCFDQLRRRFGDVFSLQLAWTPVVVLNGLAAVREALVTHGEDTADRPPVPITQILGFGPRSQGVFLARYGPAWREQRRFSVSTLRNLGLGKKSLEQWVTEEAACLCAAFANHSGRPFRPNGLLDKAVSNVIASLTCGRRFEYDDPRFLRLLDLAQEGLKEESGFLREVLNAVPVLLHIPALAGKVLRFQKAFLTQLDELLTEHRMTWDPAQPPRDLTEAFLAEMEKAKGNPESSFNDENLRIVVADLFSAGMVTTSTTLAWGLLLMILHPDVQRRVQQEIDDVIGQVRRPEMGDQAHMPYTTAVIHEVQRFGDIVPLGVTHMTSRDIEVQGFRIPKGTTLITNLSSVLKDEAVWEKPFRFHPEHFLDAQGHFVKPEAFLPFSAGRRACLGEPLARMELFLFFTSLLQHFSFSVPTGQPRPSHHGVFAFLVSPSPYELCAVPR
Sequence of CYP2C19 (P33261 whole entry): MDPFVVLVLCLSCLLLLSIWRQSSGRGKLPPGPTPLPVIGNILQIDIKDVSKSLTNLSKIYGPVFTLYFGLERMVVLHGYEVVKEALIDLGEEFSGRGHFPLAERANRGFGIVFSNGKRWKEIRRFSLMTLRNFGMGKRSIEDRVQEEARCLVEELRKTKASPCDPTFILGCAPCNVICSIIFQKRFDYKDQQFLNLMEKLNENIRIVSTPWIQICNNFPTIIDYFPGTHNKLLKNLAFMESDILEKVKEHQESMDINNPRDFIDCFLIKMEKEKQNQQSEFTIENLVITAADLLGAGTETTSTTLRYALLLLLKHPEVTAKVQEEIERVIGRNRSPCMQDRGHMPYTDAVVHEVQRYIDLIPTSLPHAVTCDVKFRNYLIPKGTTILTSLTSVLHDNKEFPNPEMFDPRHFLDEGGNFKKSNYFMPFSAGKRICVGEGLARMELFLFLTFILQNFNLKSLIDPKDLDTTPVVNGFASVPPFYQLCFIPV

CLint ([1]; Table 3) [μL per min per mg protein] | inhibition at 10 min, 10 µM [6] [%] | inhibition at 10 min, 10 µM [8] [%] | CLint ([1]; Table 4) [μL per min per mg protein] | EC50 [2, 11] [nM] | SMILES | activity at 1 µM [2] [%] | also measured
 |  |  | 3.6 | 18.2 ± 2 | Cc1ncnc(C)c1-c1ccc(C(=O)N2CC[C@H](C(=O)Nc3ccc(F)c(Cl)c3)C2)[nH]1 [CU12, (S)–N-(3-Chloro-4-fluorophenyl)-1-(5-(4,6-dimethylpyrimidin-5-yl)-1H-pyrrole-2-carbonyl)pyrrolidine-3-carboxamide] |  | 
 |  |  | 2.1 | 17.8 ± 3 | Cc1ncnc(C)c1-c1ccc(C(=O)N2CC[C@H](C(=O)Nc3cc(F)c(F)c(F)c3)[C@@H]2C)[nH]1 [CU13, (2S,3S)-1-(5-(4,6-Dimethylpyrimidin-5-yl)-1H-pyrrole-2-carbonyl)-2-methyl-N-(3,4,5-trifluorophenyl)pyrrolidine-3-carboxamide] |  | 
 |  |  | 2.9 | 13.2 ± 2 | Cc1ncnc(C)c1-c1ccc(C(=O)N2CC[C@H](C(=O)Nc3ccc(F)c(Cl)c3)[C@@H]2C)[nH]1 [CU14, (2S,3S)–N-(3-Chloro-4-fluorophenyl)-1-(5-(4,6-dimethylpyrimidin-5-yl)-1H-pyrrole-2-carbonyl)-2-methylpyrrolidine-3-carboxamide] |  | clearance [9]: 12.3 mL/min/kg; bioavailability [9]: 66%
 |  |  | 4.9 | 8.6 ± 2 | Cc1cc(NC(=O)[C@H]2CCN(C(=O)c3ccc(-c4c(C)ncnc4C)[nH]3)[C@H]2C)ccc1F [CU15, (2S,3S)-1-(5-(4,6-Dimethylpyrimidin-5-yl)-1H-pyrrole-2-carbonyl)-N-(4-fluoro-3-methylphenyl)-2-methylpyrrolidine-3-carboxamide] |  | EC50 ([2]; HepG2.2.15): < 10 nM; clearance [9]: 20 mL/min/kg; bioavailability [9]: 44%
 |  |  | 11.7 | 14.9 ± 3 | Cc1cc(NC(=O)[C@H]2CCN(C(=O)c3ccc(-c4c(C)n[nH]c4C)[nH]3)[C@H]2C)ccc1F [CU16, (2S,3S)-1-(5-(3,5-Dimethyl-1H-pyrazol-4-yl)-1H-pyrrole-2-carbonyl)-N-(4-fluoro-3-methylphenyl)-2-methylpyrrolidine-3-carboxamide] |  | 

Continued, compound first:

SMILES | CLint ([1]; Table 3) [μL per min per mg protein] | inhibition at 10 min, 10 µM [6] [%] | inhibition at 10 min, 10 µM [8] [%] | CLint ([1]; Table 4) [μL per min per mg protein] | EC50 [2, 11] [nM] | activity at 1 µM [2] [%] | also measured
Cc1ccc(C(=O)N2CC[C@H](C(=O)Nc3cc(F)c(F)c(F)c3)C2)[nH]1 [CU01, (S)-1-(5-Methyl-1H-pyrrole-2-carbonyl)-N-(3,4,5-trifluorophenyl)pyrrolidine-3-carboxamide] | 14.4 |  |  |  |  | 59 | inhibition at 10 min, 10 µM [3]: < 20%
O=C(Nc1cc(F)c(F)c(F)c1)[C@H]1CCN(C(=O)c2ccc(C3CC3)[nH]2)C1 [CU02, (S)-1-(5-cyclopropyl-1H-pyrrole-2-carbonyl)-N-(3,4,5-trifluorophenyl)pyrrolidine-3-carboxamide] | 14.5 | 50 |  |  |  | 48 | inhibition at 10 min, 10 µM [4]: 53%; Site of oxidative metabolic reactions [5]: oxidative metabolic reactions primarily occurred on the R group
O=C(Nc1cc(F)c(F)c(F)c1)[C@H]1CCN(C(=O)c2cc3ccccc3[nH]2)C1 [CU03, (S)-1-(1H-Indole-2-carbonyl)-N-(3,4,5-trifluorophenyl)pyrrolidine-3-carboxamide] | 9.2 |  | 62 |  |  | 44 | inhibition at 10 min, 10 µM [4]: 63%; EC50 ([2]; HepG2.2.15): 447 nM; inhibition at 10 min, 10 µM [7]: 51%; Site of oxidative metabolic reactions [5]: oxidative metabolic reactions primarily occurred on the R group
O=C(Nc1cc(F)c(F)c(F)c1)[C@H]1CCN(C(=O)c2ccc(-c3cccnc3)[nH]2)C1 [CU05, (S)-1-(5-(Pyridin-3-yl)-1H-pyrrole-2-carbonyl)-N-(3,4,5-trifluorophenyl)pyrrolidine-3-carboxamide] | 2.9 | 65 | 87 |  |  | 47 | 
O=C(Nc1cc(F)c(F)c(F)c1)[C@H]1CCN(C(=O)c2ccc(-c3ccncc3)[nH]2)C1 [CU06, (S)-1-(5-(Pyridin-4-yl)-1H-pyrrole-2-carbonyl)-N-(3,4,5-trifluorophenyl)pyrrolidine-3-carboxamide] | 4.6 | 81 | 67 |  |  | 28 | inhibition at 10 min, 10 µM [7]: 89%
O=C(Nc1cc(F)c(F)c(F)c1)[C@H]1CCN(C(=O)c2ccc(-c3ccccn3)[nH]2)C1 [CU07, (S)-1-(5-(Pyridin-2-yl)-1H-pyrrole-2-carbonyl)-N-(3,4,5-trifluorophenyl)pyrrolidine-3-carboxamide] | 6.2 |  |  |  |  | 77 | inhibition at 10 min, 10 µM [3]: < 20%
O=C(Nc1cc(F)c(F)c(F)c1)[C@H]1CCN(C(=O)c2ccc(-c3cncnc3)[nH]2)C1 [CU08, (S)-1-(5-(Pyrimidin-5-yl)-1H-pyrrole-2-carbonyl)-N-(3,4,5-trifluorophenyl)pyrrolidine-3-carboxamide] | 0.5 | 61 | 53 |  |  | 43 | 
C[C@H](NS(=O)(=O)c1cc(C(=O)Nc2ccc(F)c(C#N)c2)n(C)c1)C(F)(F)F [JNJ-6379] |  |  |  |  |  |  | pEC 50 [10]: 7.22 (ref. [15])
